Experimental data as given in ChEMBL document CHEMBL1828498, “Identification and characterization of a novel integrin-linked kinase inhibitor” (J Med Chem, 2011).
Active and inactive are the calls of the source. No cut-off for these calls is given here.

Key:
[1] = target: T1, Scaffold protein ILK (Homo sapiens) (UniProt Q13418); assay: Inhibition of ILK in human PC3 cells assessed as decrease in MLC phosphorylation by Western blot analysis; type: cell-based; settings: PC-3
T1 sequence (whole entry): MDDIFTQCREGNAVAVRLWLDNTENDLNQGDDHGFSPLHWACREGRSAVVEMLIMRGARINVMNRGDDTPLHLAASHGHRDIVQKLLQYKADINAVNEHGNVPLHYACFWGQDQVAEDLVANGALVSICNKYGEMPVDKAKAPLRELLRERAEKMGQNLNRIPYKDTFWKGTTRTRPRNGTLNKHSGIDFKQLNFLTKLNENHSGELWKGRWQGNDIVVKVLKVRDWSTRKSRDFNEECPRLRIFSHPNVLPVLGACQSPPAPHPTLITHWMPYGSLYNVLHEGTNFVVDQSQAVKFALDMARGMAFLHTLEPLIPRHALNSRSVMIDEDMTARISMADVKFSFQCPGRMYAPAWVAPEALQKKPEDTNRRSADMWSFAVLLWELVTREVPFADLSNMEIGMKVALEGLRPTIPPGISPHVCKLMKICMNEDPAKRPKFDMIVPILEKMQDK
How it was run: (§1)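 PC-3 and MDA-MB-231 cells exposed 24 h in 5% FBS medium across a concentration series. Phospho-GSK3β (Ser9) and phospho-MLC (Thr18/Ser19) detected by immunoblot: SDS lysis, primary 1:1000 at 4°C for 2 h, HRP secondary, ECL. Representative of three experiments.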

SK-BR-3 [2] = assay: Reduction in YB-1 concentration in human SKBR3 cells after 24 hrs by Western blot analysis; type: functional, cell-based
How it was run: (§2)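 PC-3 versus stable PC-3/CA-ILK, or SKBR3 versus transient SKBR3/CA-ILK (electroporation, used 48 h after), treated 24 h in 5% FBS medium; immunoblotting with ECL; representative of three experiments.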

[3] = target: T1, Scaffold protein ILK (Homo sapiens); assay: Inhibition of ILK in human PC3 cells assessed as decrease in phosphorylated p38 concentration by Western blot analysis; type: cell-based; settings: PC-3
How it was run: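 PC-3 cells exposed to graded concentrations for 24 h in 5% FBS medium. Immunoblotting for phospho-Tyr397-FAK, ERK1/2, p38 and JNK. Lysis in 1% SDS buffer, primary antibody 1:1000 at 4°C for 2 h, ECL. Three independent experiments.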

PC-3 [4] = assay: Induction of apoptosis in human PC3 cells assessed as early apoptotic cells at 4 uM by annexin V/PI staining (reference value: 5.6%); type: functional
[5] = target: T1, Scaffold protein ILK (Homo sapiens); assay: Inhibition of human ILK activity assessed myelin basic protein phosphorylation by radiometric kinase assay in the presence of [gamma 32P]ATP
How it was run: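 ILK immunoprecipitated from EGF-pretreated (100 ng/mL, 2 h) PC-3 lysates with protein A/G agarose; reaction in 25 μL with 5 μg MBP and 2.5 μCi [γ-32P]ATP, 30°C for 25 min; SDS-PAGE, autoradiography, densitometry versus DMSO control; mean ± SD, n = 3.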

[6] = target: Ribosomal protein S6 kinase beta-1 (Homo sapiens) (UniProt P23443); assay: Inhibition of p70S6K in human PC3 cells assessed as decrease in phosphorylated S6 by Western blot analysis; type: cell-based; settings: PC-3
How it was run: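 PC-3 cells (parental, or stable GFP-CA-ILK clones selected with G418 250 μg/mL and GFP sorting) exposed 24 h in 5% FBS medium; SDS lysis, immunoblot at 1:1000 primary, ECL; representative of three experiments.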

Mus musculus [7] = assay: Decrease in phosphorylation of GSK3-beta in human PC3 cells xenografted nude mouse tumor lysate at 25 mg/kg, po administered for 35 days by Western blot analysis; type: functional, organism-based; parameters: dose 25 mg/kg; settings: Neoplasm, PC-3
How it was run: (§3)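 Male NCr athymic nude mice, 5–7 weeks, with s.c. PC-3 xenografts (0.5 × 10^6 cells in 50% Matrigel), dosed by oral gavage once daily for 35 days. Vehicle 0.5% methylcellulose, 0.1% Tween 80 in water, 10 μL/g. Tumors snap-frozen at sacrifice; three tumors per group immunoblotted.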

Mus musculus [8] = assay: Decrease in phosphorylation of EGFR in human PC3 cells xenografted nude mouse tumor lysate at 25 mg/kg, po administered for 35 days by Western blot analysis; type: functional, organism-based; parameters: dose 25 mg/kg; settings: Neoplasm, PC-3; how it was run: as §3
[9] = target: Rapamycin-insensitive companion of mTOR (Homo sapiens) (UniProt Q6R327); assay: Inhibition of mTORC2 in human MDA-MB-231 cells assessed as SGK1 phosphorylation by Western blot analysis; type: cell-based
How it was run: (§4)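 Cells exposed 24 h in 5% FBS medium, final DMSO 0.1%; lysed in 1% SDS/10 mM EDTA/50 mM Tris pH 8.1, equal protein on SDS-PAGE, nitrocellulose, primary antibody 1:1000 at 4°C for 2 h, HRP secondary 1:5000, ECL detection; blots representative of three independent experiments.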

[10] = target: 3-phosphoinositide-dependent protein kinase 1 (Homo sapiens) (UniProt O15530); assay: Inhibition of PDK1 at 5 uM assessed as remaining activity
[11] = tested on: 3-phosphoinositide dependent protein kinase-2, PDK2; assay: Inhibition of PDK2 in human MDA-MB-231 cells assessed as Akt Ser-473 dephosphorylation by Western blot analysis; type: functional, cell-based; how it was run: as §4
PC-3 [12] = assay: Induction of apoptosis in human PC3 cells assessed as early apoptotic cells at 3 uM by annexin V/PI staining (reference value: 5.6%); type: functional
PC-3 [13] = assay: Induction of apoptosis in human PC3 cells assessed as late apoptotic cells at 3 uM by annexin V/PI staining (reference value: 9.8%); type: functional
[14] = target: Tyrosine-protein kinase JAK3 (Homo sapiens) (UniProt P52333); assay: Inhibition of Jak3 at 5 uM assessed as remaining activity
How it was run: (§5)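 Panel of 20 recombinant kinases, profiled by a commercial vendor.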

HMEC = assay: Antiproliferative activity against human HMEC cells at 1 to 5 uM by MTT assay; type: cell-based
How it was run: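 Cancer lines seeded 5000/well and nonmalignant PrEC/MEC 8000/well in 10% FBS, 24 h before treatment. Compound exposure 24 h in 5% FBS medium, 0.1% final DMSO. MTT (0.25 mg/mL) for 1 h at 37°C, dye solubilized in DMSO, absorbance read at 570 nm. Mean ± SD, n = 6.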

SK-BR-3 [15] = assay: Reduction in YB-1 concentration in human SKBR3 cells expressing constitutively active ILK after 24 hrs by Western blot analysis; type: functional, cell-based; how it was run: as §2
PC-3 [16] = assay: Reduction in EGFR concentration in human PC3 cells after 24 hrs by Western blot analysis; type: functional, cell-based; how it was run: as §2
PC-3 [17] = assay: Induction of apoptosis in human PC3 cells assessed as early apoptotic cells at 1 uM by annexin V/PI staining (reference value: 5.6%); type: functional
[18] = target: Epidermal growth factor receptor (Homo sapiens) (UniProt P00533); assay: Inhibition of EGFR at 5 uM assessed as remaining activity; how it was run: as §5
[19] = target: T1, Scaffold protein ILK (Homo sapiens); assay: Inhibition of ILK in human MDA-MB-231 cells assessed as decrease in MLC phosphorylation by Western blot analysis; type: cell-based; how it was run: as §1
PC-3 [20] = assay: Induction of apoptosis in human PC3 cells assessed as late apoptotic cells at 2 uM by annexin V/PI staining (reference value: 9.8%); type: functional

Sequence of Ribosomal protein S6 kinase beta-1 (Homo sapiens) (P23443 whole entry, looked up): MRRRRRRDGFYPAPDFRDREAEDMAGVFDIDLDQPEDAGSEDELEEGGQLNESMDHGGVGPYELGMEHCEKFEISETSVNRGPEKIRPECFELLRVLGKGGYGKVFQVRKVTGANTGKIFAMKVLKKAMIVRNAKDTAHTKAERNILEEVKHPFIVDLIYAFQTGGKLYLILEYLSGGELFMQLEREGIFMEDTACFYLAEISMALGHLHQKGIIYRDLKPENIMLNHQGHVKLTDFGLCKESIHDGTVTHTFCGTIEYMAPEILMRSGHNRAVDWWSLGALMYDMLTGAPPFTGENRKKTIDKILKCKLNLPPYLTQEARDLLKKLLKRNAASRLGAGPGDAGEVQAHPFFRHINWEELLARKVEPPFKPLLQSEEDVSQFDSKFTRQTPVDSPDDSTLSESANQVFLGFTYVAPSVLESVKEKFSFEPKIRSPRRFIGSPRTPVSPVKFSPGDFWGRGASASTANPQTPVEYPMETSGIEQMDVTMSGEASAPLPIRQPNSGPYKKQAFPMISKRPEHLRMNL
Sequence of Rapamycin-insensitive companion of mTOR (Homo sapiens) (Q6R327 whole entry): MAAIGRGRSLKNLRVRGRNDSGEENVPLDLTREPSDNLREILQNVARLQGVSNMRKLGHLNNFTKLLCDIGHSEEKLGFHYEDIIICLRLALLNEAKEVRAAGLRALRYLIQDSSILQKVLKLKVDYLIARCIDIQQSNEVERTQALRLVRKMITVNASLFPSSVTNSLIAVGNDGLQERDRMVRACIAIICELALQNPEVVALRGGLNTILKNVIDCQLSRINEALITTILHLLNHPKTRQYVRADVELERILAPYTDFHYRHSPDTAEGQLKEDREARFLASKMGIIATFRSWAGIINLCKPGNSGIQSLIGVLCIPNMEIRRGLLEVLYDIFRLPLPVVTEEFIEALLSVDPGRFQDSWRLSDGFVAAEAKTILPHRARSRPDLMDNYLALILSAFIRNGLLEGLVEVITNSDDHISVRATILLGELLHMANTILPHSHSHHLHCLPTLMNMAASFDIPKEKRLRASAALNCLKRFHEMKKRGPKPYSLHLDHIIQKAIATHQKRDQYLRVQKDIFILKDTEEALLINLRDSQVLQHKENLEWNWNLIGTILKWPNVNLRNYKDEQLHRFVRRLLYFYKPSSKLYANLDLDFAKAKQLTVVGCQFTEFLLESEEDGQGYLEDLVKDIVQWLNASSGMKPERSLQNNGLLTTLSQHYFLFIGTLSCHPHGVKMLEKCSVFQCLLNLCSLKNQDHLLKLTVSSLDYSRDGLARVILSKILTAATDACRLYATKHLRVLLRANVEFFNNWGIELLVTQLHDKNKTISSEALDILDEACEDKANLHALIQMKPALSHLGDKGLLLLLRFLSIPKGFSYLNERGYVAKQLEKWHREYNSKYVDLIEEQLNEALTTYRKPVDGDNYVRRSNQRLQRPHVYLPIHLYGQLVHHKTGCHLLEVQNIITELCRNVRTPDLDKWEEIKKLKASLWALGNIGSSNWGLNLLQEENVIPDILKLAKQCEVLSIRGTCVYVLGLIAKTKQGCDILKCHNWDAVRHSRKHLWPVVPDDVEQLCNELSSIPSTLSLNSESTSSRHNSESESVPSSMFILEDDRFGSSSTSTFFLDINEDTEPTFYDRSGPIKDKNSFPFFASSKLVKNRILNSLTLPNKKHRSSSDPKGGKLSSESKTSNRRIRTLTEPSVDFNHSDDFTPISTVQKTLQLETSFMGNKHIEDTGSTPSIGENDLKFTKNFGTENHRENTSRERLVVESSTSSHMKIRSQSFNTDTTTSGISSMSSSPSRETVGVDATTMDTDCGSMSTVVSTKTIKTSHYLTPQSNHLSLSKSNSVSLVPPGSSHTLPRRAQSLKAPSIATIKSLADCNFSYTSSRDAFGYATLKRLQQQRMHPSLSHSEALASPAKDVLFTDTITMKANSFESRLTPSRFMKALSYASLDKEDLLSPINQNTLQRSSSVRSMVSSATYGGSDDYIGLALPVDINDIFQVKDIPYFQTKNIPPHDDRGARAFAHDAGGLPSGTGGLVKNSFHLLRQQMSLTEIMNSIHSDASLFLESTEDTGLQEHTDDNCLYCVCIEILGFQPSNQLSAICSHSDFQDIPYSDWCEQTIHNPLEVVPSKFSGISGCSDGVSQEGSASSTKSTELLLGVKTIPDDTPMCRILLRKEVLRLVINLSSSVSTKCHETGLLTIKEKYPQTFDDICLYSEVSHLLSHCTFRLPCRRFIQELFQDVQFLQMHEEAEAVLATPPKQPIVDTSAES
Sequence of Epidermal growth factor receptor (Homo sapiens) (P00533 whole entry): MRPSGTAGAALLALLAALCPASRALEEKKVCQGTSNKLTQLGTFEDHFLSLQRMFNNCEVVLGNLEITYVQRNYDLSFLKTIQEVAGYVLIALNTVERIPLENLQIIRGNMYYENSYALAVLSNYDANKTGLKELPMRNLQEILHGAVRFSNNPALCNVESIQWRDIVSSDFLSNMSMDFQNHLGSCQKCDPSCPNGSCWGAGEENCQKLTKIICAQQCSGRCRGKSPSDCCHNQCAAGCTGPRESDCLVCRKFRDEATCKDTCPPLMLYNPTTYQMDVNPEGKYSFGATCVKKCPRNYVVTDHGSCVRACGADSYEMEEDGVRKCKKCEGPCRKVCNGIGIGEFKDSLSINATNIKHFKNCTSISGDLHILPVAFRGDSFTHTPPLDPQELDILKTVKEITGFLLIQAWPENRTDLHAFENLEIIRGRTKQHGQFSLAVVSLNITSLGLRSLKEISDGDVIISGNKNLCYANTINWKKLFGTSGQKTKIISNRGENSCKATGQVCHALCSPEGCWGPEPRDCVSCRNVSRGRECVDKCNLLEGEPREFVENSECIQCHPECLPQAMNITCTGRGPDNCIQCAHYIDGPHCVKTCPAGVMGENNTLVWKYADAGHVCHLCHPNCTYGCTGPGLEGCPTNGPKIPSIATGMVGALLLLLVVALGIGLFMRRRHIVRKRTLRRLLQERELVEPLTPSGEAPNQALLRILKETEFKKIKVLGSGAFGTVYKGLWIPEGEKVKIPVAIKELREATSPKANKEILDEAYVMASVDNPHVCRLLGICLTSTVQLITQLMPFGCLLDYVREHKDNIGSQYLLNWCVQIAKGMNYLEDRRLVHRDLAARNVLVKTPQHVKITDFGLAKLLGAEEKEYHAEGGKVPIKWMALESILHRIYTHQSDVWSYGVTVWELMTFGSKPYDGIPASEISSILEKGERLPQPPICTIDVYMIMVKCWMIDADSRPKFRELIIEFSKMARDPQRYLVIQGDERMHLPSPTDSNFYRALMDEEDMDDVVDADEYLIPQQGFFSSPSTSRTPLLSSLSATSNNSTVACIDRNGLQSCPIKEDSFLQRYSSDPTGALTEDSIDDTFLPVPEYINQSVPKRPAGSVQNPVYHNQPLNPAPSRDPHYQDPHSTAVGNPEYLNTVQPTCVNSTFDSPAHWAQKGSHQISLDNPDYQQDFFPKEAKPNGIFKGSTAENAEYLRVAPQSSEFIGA
Sequence of Tyrosine-protein kinase JAK3 (Homo sapiens) (P52333 whole entry): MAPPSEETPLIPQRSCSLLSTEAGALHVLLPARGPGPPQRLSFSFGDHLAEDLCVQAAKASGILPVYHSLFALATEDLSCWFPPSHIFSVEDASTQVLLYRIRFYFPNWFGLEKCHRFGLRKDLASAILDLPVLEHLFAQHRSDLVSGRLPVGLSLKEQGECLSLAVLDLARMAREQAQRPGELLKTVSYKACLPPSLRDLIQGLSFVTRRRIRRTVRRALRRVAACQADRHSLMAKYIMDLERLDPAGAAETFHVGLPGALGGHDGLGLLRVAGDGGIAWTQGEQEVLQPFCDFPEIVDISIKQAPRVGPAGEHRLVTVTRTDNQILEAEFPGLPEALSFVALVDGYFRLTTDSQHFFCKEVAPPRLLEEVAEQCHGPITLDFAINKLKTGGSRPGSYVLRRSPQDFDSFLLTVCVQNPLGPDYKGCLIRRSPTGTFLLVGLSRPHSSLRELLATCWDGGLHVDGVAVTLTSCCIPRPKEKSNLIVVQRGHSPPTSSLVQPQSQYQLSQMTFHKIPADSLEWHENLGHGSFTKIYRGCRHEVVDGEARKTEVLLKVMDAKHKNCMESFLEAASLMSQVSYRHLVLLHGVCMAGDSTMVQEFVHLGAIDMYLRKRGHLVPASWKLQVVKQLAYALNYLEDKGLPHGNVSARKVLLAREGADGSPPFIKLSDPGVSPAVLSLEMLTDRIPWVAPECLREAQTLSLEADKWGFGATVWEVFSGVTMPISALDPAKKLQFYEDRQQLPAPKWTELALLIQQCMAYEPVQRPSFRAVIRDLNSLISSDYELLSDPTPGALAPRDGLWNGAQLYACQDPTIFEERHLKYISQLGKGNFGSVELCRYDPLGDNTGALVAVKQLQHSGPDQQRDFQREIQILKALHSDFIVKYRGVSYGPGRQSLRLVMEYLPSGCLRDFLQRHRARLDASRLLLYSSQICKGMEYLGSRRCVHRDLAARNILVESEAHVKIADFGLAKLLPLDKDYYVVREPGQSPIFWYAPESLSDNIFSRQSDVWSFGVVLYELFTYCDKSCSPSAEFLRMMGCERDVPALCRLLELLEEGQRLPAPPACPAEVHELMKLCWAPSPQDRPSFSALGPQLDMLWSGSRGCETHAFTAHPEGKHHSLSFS
Sequence of 3-phosphoinositide-dependent protein kinase 1 (Homo sapiens) (O15530 whole entry, looked up): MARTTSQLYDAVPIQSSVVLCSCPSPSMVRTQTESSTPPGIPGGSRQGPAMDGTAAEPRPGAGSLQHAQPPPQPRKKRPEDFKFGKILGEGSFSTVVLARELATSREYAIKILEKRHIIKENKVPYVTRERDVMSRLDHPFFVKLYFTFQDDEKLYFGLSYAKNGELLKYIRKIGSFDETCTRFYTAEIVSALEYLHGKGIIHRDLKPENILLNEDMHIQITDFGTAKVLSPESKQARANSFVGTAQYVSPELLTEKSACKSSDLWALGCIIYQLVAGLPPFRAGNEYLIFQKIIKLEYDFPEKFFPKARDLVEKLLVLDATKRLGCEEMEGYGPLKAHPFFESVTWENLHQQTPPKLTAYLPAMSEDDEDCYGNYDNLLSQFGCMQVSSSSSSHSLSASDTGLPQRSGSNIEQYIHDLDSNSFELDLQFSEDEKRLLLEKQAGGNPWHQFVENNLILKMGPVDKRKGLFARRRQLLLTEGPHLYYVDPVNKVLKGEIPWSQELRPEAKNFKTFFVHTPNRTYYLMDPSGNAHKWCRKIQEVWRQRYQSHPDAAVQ

inhibition [1]: Active | inhibition [3]: Dose-dependent effect | inhibition [5]: Dose-dependent effect | inhibition [6]: Active | inhibition [9]: inactive | Activity [10]: 94% | Activity [14]: 128% | Activity [18]: 103% | inhibition [19]: Active
SMILES: CNC(=O)CCc1cc(-c2ccc(-c3ccc(C(F)(F)F)cc3)cc2)n(-c2ccc(N3CCNCC3)cc2)n1
Activity (SK-BR-3 [2]): Dose-dependent effect | Activity (PC-3 [4]): 25.2% | Activity (Mus musculus [7]): Active | Activity (Mus musculus [8]): Active | inhibition [11]: Dose-dependent effect | Activity (PC-3 [12]): 12.1% | Activity (PC-3 [13]): 14.9% | inhibition (INH) (HMEC): Not Active | Activity (SK-BR-3 [15]): inactive | Activity (PC-3 [16]): Dose-dependent effect | Activity (PC-3 [17]): 6.3% | Activity (PC-3 [20]): 11.6%
